Here are results for two sequences from article PMC5447658 (Translational Oncology, 2017).

Test [1] has as its target HER2 (SKBR3 cells) (Homo sapiens, UniProt P04626). Description: In vitro receptor competitive binding assay. As to conditions: TP1623 0-500 nmol/L, 30 minutes at 4°C, then tracer 2 h at 4°C. Summed up:
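SKBR3 cells at 2–4 × 10^4/well were seeded the day before. Unlabelled test compound was added at 0, 1, 5, 25, 50 and 500 nmol/L final, in triplicate, for 30 min at 4°C. 99mTc tracer (462 KBq/0.1 μg) followed for 2 h at 4°C. Cells were washed three times in ice-cold PBS, trypsin-digested and gamma-counted. Count was plotted against competitor concentration.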

Test [2] relates to HER2. The following applies: cited from earlier work.

As to G (D) AGG-Aba-YCFPDEEGACY-NH2 [TP1623], in test [1], the “competitive inhibition of binding of 99mTc-TP1623 to HER2” value is “could competitively inhibit the binding”.
Take YCFPDEEGACY: the “affinity for HER2” value in test [2] is reported as “high affinity”.
